# Test results taken from ChEMBL document CHEMBL2384977, “Synthesis and biological evaluation of novel styryl benzimidazole derivatives as probes for imaging of neurofibrillary tangles in Alzheimer's disease” (Bioorg Med Chem, 2013).
# Columns and labels:
# Brain [1] = assay: Drug uptake in human brain at 92.5 kBq after 1 hr by autoradiographic analysis; assay type: ADME, tissue-based
# Pancreas [2] = assay: Biodistribution in ddY mouse pancreas at 13.2 to 20.6 kBq, iv measured at 2 mins by gamma counting analysis; assay type: ADME, organism-based; settings: in vivo
# Outline: (§1)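 Male ddY mice, 5 weeks old, received the 125I-labelled tracer (13.2–20.6 kBq) intravenously in the tail vein, in 100 µL saline containing ethanol. Animals were sacrificed at 2, 10, 30 and 60 min. Tissue radioactivity is expressed as %ID/g, mean (SD) of 5 animals.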
# Heart [3] = assay: Biodistribution in ddY mouse heart at 13.2 to 20.6 kBq, iv measured at 2 mins by gamma counting analysis; assay type: ADME, organism-based; settings: in vivo; outline: as §1
# Spleen [4] = assay: Biodistribution in ddY mouse spleen at 13.2 to 20.6 kBq, iv measured at 2 mins by gamma counting analysis; assay type: ADME, organism-based; settings: in vivo; outline: as §1
# Blood [5] = assay: Biodistribution in ddY mouse blood at 13.2 to 20.6 kBq, iv measured at 2 mins by gamma counting analysis; assay type: ADME, organism-based; settings: in vivo; outline: as §1
# Spleen [6] = assay: Biodistribution in ddY mouse spleen at 13.2 to 20.6 kBq, iv measured at 10 mins by gamma counting analysis; assay type: ADME, organism-based; settings: in vivo; outline: as §1
# Brain [7] = assay: Drug uptake in white matter of alzheimer disease patient brain at 92.5 kBq after 1 hr by autoradiographic analysis; assay type: ADME, tissue-based; settings: human, in vitro
# Outline: (§2)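 Postmortem AD brain (person), 6 µm paraffin sections, deparaffinized in xylene and a graded ethanol series. Sections were incubated with the 125I tracer (92.5 kBq/100 µL) for 1 h at room temperature, then dipped in 50% EtOH for 2 h and rinsed in water. Imaging plates were exposed overnight. Adjacent sections were immunostained with AT8 (phospho-tau) and BC05 (Abeta1-42).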
# Kidney [8] = assay: Biodistribution in ddY mouse kidney at 13.2 to 20.6 kBq, iv measured at 30 mins by gamma counting analysis; assay type: ADME, organism-based; settings: in vivo, 0.5 h; outline: as §1
# Heart [9] = assay: Biodistribution in ddY mouse heart at 13.2 to 20.6 kBq, iv measured at 10 mins by gamma counting analysis; assay type: ADME, organism-based; settings: in vivo; outline: as §1
# Blood [10] = assay: Biodistribution in ddY mouse blood at 13.2 to 20.6 kBq, iv measured at 60 mins by gamma counting analysis; assay type: ADME, organism-based; settings: in vivo, 1 h; outline: as §1
# Brain [11] = assay: Biodistribution in ddY mouse brain at 13.2 to 20.6 kBq, iv measured at 10 mins by gamma counting analysis; assay type: ADME, organism-based; settings: in vivo; outline: as §1
# Kidney [12] = assay: Biodistribution in ddY mouse kidney at 13.2 to 20.6 kBq, iv measured at 10 mins by gamma counting analysis; assay type: ADME, organism-based; settings: in vivo; outline: as §1
# Pancreas [13] = assay: Biodistribution in ddY mouse pancreas at 13.2 to 20.6 kBq, iv measured at 10 mins by gamma counting analysis; assay type: ADME, organism-based; settings: in vivo; outline: as §1
# Intestine [14] = assay: Biodistribution in ddY mouse intestine at 13.2 to 20.6 kBq, iv measured at 30 mins by gamma counting analysis; assay type: ADME, organism-based; settings: in vivo, 0.5 h; outline: as §1
# Stomach [15] = assay: Biodistribution in ddY mouse stomach at 13.2 to 20.6 kBq, iv measured per organ at 2 mins by gamma counting analysis; assay type: ADME, organism-based; settings: in vivo
# Outline: (§3)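 Male ddY mice, 5 weeks old, were injected in the tail vein with the 125I tracer (13.2–20.6 kBq) in 100 µL saline containing ethanol. Sacrifice at 2, 10, 30 and 60 min. Stomach radioactivity is expressed as %ID per whole organ, mean (SD) of 5 animals.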
# Spleen [16] = assay: Biodistribution in ddY mouse spleen at 13.2 to 20.6 kBq, iv measured at 60 mins by gamma counting analysis; assay type: ADME, organism-based; settings: in vivo, 1 h; outline: as §1
# Liver [17] = assay: Biodistribution in ddY mouse liver at 13.2 to 20.6 kBq, iv measured at 10 mins by gamma counting analysis; assay type: ADME, organism-based; settings: in vivo; outline: as §1
# Kidney [18] = assay: Biodistribution in ddY mouse kidney at 13.2 to 20.6 kBq, iv measured at 2 mins by gamma counting analysis; assay type: ADME, organism-based; settings: in vivo; outline: as §1
# Intestine [19] = assay: Biodistribution in ddY mouse intestine at 13.2 to 20.6 kBq, iv measured at 60 mins by gamma counting analysis; assay type: ADME, organism-based; settings: in vivo, 1 h; outline: as §1
# Pancreas [20] = assay: Biodistribution in ddY mouse pancreas at 13.2 to 20.6 kBq, iv measured at 30 mins by gamma counting analysis; assay type: ADME, organism-based; settings: in vivo, 0.5 h; outline: as §1
# Blood [21] = assay: Biodistribution in ddY mouse blood at 13.2 to 20.6 kBq, iv measured at 10 mins by gamma counting analysis; assay type: ADME, organism-based; settings: in vivo; outline: as §1
# Blood [22] = assay: Biodistribution in ddY mouse blood at 13.2 to 20.6 kBq, iv measured at 30 mins by gamma counting analysis; assay type: ADME, organism-based; settings: in vivo, 0.5 h; outline: as §1
# Pancreas [23] = assay: Biodistribution in ddY mouse pancreas at 13.2 to 20.6 kBq, iv measured at 60 mins by gamma counting analysis; assay type: ADME, organism-based; settings: in vivo, 1 h; outline: as §1
# Stomach [24] = assay: Biodistribution in ddY mouse stomach at 13.2 to 20.6 kBq, iv measured per organ at 10 mins by gamma counting analysis; assay type: ADME, organism-based; settings: in vivo; outline: as §3
# [25] = 1-Octanol-PBS buffer partition coefficient, log P of the compound at 0.37 MBq after 2 mins by gamma counting analysis; assay type: physicochemical
# Lung [26] = assay: Biodistribution in ddY mouse lung at 13.2 to 20.6 kBq, iv measured at 10 mins by gamma counting analysis; assay type: ADME, organism-based; settings: in vivo; outline: as §1
# Liver [27] = assay: Biodistribution in ddY mouse liver at 13.2 to 20.6 kBq, iv measured at 2 mins by gamma counting analysis; assay type: ADME, organism-based; settings: in vivo; outline: as §1
# Spleen [28] = assay: Biodistribution in ddY mouse spleen at 13.2 to 20.6 kBq, iv measured at 30 mins by gamma counting analysis; assay type: ADME, organism-based; settings: in vivo, 0.5 h; outline: as §1
# Heart [29] = assay: Biodistribution in ddY mouse heart at 13.2 to 20.6 kBq, iv measured at 30 mins by gamma counting analysis; assay type: ADME, organism-based; settings: in vivo, 0.5 h; outline: as §1
# Stomach [30] = assay: Biodistribution in ddY mouse stomach at 13.2 to 20.6 kBq, iv measured per organ at 60 mins by gamma counting analysis; assay type: ADME, organism-based; settings: in vivo, 1 h; outline: as §3
# Lung [31] = assay: Biodistribution in ddY mouse lung at 13.2 to 20.6 kBq, iv measured at 60 mins by gamma counting analysis; assay type: ADME, organism-based; settings: in vivo, 1 h; outline: as §1
# Lung [32] = assay: Biodistribution in ddY mouse lung at 13.2 to 20.6 kBq, iv measured at 30 mins by gamma counting analysis; assay type: ADME, organism-based; settings: in vivo, 0.5 h; outline: as §1
# Lung [33] = assay: Biodistribution in ddY mouse lung at 13.2 to 20.6 kBq, iv measured at 2 mins by gamma counting analysis; assay type: ADME, organism-based; settings: in vivo; outline: as §1
# Brain [34] = assay: Biodistribution in ddY mouse brain at 13.2 to 20.6 kBq, iv measured at 2 mins by gamma counting analysis; assay type: ADME, organism-based; settings: in vivo; outline: as §1
# Stomach [35] = assay: Biodistribution in ddY mouse stomach at 13.2 to 20.6 kBq, iv measured per organ at 30 mins by gamma counting analysis; assay type: ADME, organism-based; settings: in vivo, 0.5 h; outline: as §3
# Brain [36] = assay: Biodistribution in ddY mouse brain at 13.2 to 20.6 kBq, iv measured at 60 mins by gamma counting analysis; assay type: ADME, organism-based; settings: in vivo, 1 h; outline: as §1
# Brain [37] = assay: Ratio of drug level in ddY mouse brain at 13.2 to 20.6 kBq, iv measured at 2 mins to drug level in ddY mouse brain at 13.2 to 20.6 kBq, iv measured at 60 mins; assay type: ADME, organism-based; settings: in vivo
# Outline: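 Tail-vein injection of the 125I tracer (13.2–20.6 kBq, saline with ethanol) into male 5-week-old ddY mice. The ratio is brain uptake (%ID/g) at 2 min divided by brain uptake at 60 min, from groups of 5 animals.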
# Heart [38] = assay: Biodistribution in ddY mouse heart at 13.2 to 20.6 kBq, iv measured at 60 mins by gamma counting analysis; assay type: ADME, organism-based; settings: in vivo, 1 h; outline: as §1
# Brain [39] = assay: Drug uptake in gray matter of alzheimer disease patient brain at 92.5 kBq after 1 hr by autoradiographic analysis; assay type: ADME, tissue-based; settings: human, in vitro; outline: as §2
# Intestine [40] = assay: Biodistribution in ddY mouse intestine at 13.2 to 20.6 kBq, iv measured at 2 mins by gamma counting analysis; assay type: ADME, organism-based; settings: in vivo; outline: as §1
# Kidney [41] = assay: Biodistribution in ddY mouse kidney at 13.2 to 20.6 kBq, iv measured at 60 mins by gamma counting analysis; assay type: ADME, organism-based; settings: in vivo, 1 h; outline: as §1
# Intestine [42] = assay: Biodistribution in ddY mouse intestine at 13.2 to 20.6 kBq, iv measured at 10 mins by gamma counting analysis; assay type: ADME, organism-based; settings: in vivo; outline: as §1
# Brain [43] = assay: Biodistribution in ddY mouse brain at 13.2 to 20.6 kBq, iv measured at 30 mins by gamma counting analysis; assay type: ADME, organism-based; settings: in vivo, 0.5 h; outline: as §1
# Liver [44] = assay: Biodistribution in ddY mouse liver at 13.2 to 20.6 kBq, iv measured at 30 mins by gamma counting analysis; assay type: ADME, organism-based; settings: in vivo, 0.5 h; outline: as §1
# Liver [45] = assay: Biodistribution in ddY mouse liver at 13.2 to 20.6 kBq, iv measured at 60 mins by gamma counting analysis; assay type: ADME, organism-based; settings: in vivo, 1 h; outline: as §1
# Brain [46] = assay: Ratio of drug level in ddY mouse brain at 7.1 to 21.5 kBq, iv measured at 2 mins to drug level in ddY mouse brain at 7.1 to 21.5 kBq, iv measured at 60 mins; assay type: ADME, organism-based; settings: in vivo
# Brain [47] = assay: Ratio of drug level in ddY mouse brain at 64.5 kBq, iv measured at 2 mins to drug level in ddY mouse brain at 64.5 kBq, iv measured at 60 mins; assay type: ADME, organism-based; settings: in vivo
compound,measurement,setting,value
CN(C)c1ccc(/C=C/c2nc3ccc([125I])cc3[nH]2)cc1,Drug uptake,Brain [1],Not Active
same,Drug uptake,Pancreas [2],5.4 % ID/g
same,Drug uptake,Heart [3],8.56 % ID/g
same,Drug uptake,Spleen [4],3.48 % ID/g
same,Drug uptake,Blood [5],3.83 % ID/g
same,Drug uptake,Spleen [6],3.69 % ID/g
same,Drug uptake,Brain [7],Not Active
same,Drug uptake,Kidney [8],4.32 % ID/g
same,Drug uptake,Heart [9],3.46 % ID/g
same,Drug uptake,Blood [10],1.28 % ID/g
same,Drug uptake,Brain [11],1.61 % ID/g
same,Drug uptake,Kidney [12],7.28 % ID/g
same,Drug uptake,Pancreas [13],3.31 % ID/g
same,Drug uptake,Intestine [14],18.2 % ID/g
same,Drug uptake,Stomach [15],1.67 %ID
same,Drug uptake,Spleen [16],1.42 % ID/g
same,Drug uptake,Liver [17],19.2 % ID/g
same,Drug uptake,Kidney [18],11.7 % ID/g
same,Drug uptake,Intestine [19],26.5 % ID/g
same,Drug uptake,Pancreas [20],1.67 % ID/g
same,Drug uptake,Blood [21],3.24 % ID/g
same,Drug uptake,Blood [22],1.88 % ID/g
same,Drug uptake,Pancreas [23],0.89 % ID/g
same,Drug uptake,Stomach [24],2.82 %ID
same,logP at 2 min,[25],2.23
same,Drug uptake,Lung [26],3.98 % ID/g
same,Drug uptake,Liver [27],17.4 % ID/g
same,Drug uptake,Spleen [28],2.66 % ID/g
same,Drug uptake,Heart [29],2 % ID/g
same,Drug uptake,Stomach [30],3.56 %ID
same,Drug uptake,Lung [31],1.39 % ID/g
same,Drug uptake,Lung [32],2.2 % ID/g
same,Drug uptake,Lung [33],7.39 % ID/g
same,Drug uptake,Brain [34],3.28 % ID/g
same,Drug uptake,Stomach [35],3.83 %ID
same,Drug uptake,Brain [36],0.33 % ID/g
same,Ratio,Brain [37],9.94
same,Drug uptake,Heart [38],1.12 % ID/g
same,Drug uptake,Brain [39],Active
same,Drug uptake,Intestine [40],3.11 % ID/g
same,Drug uptake,Kidney [41],2.26 % ID/g
same,Drug uptake,Intestine [42],9.22 % ID/g
same,Drug uptake,Brain [43],0.68 % ID/g
same,Drug uptake,Liver [44],14.9 % ID/g
same,Drug uptake,Liver [45],10.1 % ID/g
O=C1/C(=C/c2ccc(-c3cccc([125I])c3)o2)NC(=S)N1CCc1c[nH]cn1,Ratio,Brain [46],6.16
CN(C)c1ccc(/N=N/c2nc3ccc(OCCOCCOCC[18F])cc3s2)cc1,Ratio,Brain [47],1.69
